Active and inactive are the calls of the source. Where only a bound is given, the exact number is not on record here.

Data set [1] addresses T1, Proteasome Macropain subunit MB1 (Homo sapiens, UniProt P28074).
T1 sequence (P28074 whole entry): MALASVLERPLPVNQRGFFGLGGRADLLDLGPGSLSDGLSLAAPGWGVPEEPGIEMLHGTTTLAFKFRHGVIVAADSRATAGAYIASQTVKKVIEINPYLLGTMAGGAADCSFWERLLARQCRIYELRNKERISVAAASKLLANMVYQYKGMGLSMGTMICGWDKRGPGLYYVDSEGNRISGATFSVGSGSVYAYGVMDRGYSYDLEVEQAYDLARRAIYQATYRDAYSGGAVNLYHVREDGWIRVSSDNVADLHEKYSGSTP
As to the kind of experiment: Inhibition of human 20S proteasome chymotrypsin-like activity using Suc-Leu-Leu-Val-Tyr-AMC as substrate pretreated for 15 mins followed by substrate addition by fluorescence assay.

Another data set has as its system RPMI-8226. The data set can be described thus: Antiproliferative activity against human RPMI8226 cells after 72 hrs by MTS assay. In kind it is functional, cell-based. To be noted: RPMI-8226, 72 h. For orientation: Formazan colour is commonly taken as a measure of viable cells.
Another data set has as its system MM1.S. The data set can be described thus: Antiproliferative activity against human MM1S cells after 72 hrs by MTS assay. Format: functional, cell-based.
The test system of data set [2] is Mus musculus. The data set can be described thus: In vivo inhibition of 20S proteasome chymotrypsin-like activity in Balb/c mouse blood at 30 mg/kg, po measured at 2 to 24 hrs post dose using LLVY-AMC as substrate by fluorescence assay. In kind it is functional, organism-based. The method, boiled down:
(§1)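 BALB/c mice dosed orally in 0.5% CMC-Na vehicle. Blood was sampled at 2 and 24 h after dosing for proteasome chymotrypsin-like activity.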

Another data set relates to MV4-11. As to the kind of experiment: Antiproliferative activity against human MV4-11 cells after 72 hrs by MTS assay. In kind it is functional, cell-based. The following applies: MV4-11, 72 h.
Data set [3] is described as follows: Cmax in ICR mouse at 30 mg/kg, po via gavage by LC-MS/MS analysis. In kind it is ADME, organism-based. More on the design: dose 30 mg/kg, route oral. To be noted: in vivo.
Data set [4] in a line: Metabolic stability in mouse liver microsomes assessed as parent compound remaining at 100 uM after 30 mins by LC-MS/MS analysis. Format: ADME, Microsome. To be noted: read-out: Stability. In outline: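 After the microsomal incubation, the clear supernatant was analysed by ESI LC-MS. The read-out was the relative peak area of each parent compound.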
On the technique in general: Liver microsomes are a subcellular fraction often used to study metabolism.

Data set [5] in a line: AUC (0 to t) in ICR mouse at 30 mg/kg, po via gavage after 1 hr by LC-MS/MS analysis. More on the design: time < 1 hr, dose 30 mg/kg, route oral. To be noted: in vivo. In kind it is ADME, organism-based.
A short description of data set [6]: Tmax in ICR mouse at 30 mg/kg, po via gavage by LC-MS/MS analysis. In kind it is ADME, organism-based. To be noted: in vivo.
Data set [7] is described as follows: Cmax in ICR mouse at 25 mg/kg, po via gavage by LC-MS/MS analysis. Format: ADME, organism-based. More on the design: dose 25 mg/kg, route oral. The following applies: in vivo.
Data set [8] is described as follows: Volume of distribution at steady state in ICR mouse at 5 mg/kg, iv by LC-MS/MS analysis. In kind it is ADME, organism-based. The following applies: in vivo, read-out: Vdss.
Data set [9] in a line: Tmax in ICR mouse at 25 mg/kg, po via gavage by LC-MS/MS analysis. The following applies: in vivo. In kind it is ADME, organism-based.
Data set [10] in a line: Half life in ICR mouse at 5 mg/kg, iv by LC-MS/MS analysis. Format: ADME, organism-based. The following applies: in vivo.
Data set [11] in a line: Clearance in ICR mouse at 5 mg/kg, iv by LC-MS/MS analysis. Format: ADME, organism-based. The following applies: in vivo.
A short description of data set [12]: AUC (0 to t) in ICR mouse at 5 mg/kg, iv after 1 hr by LC-MS/MS analysis. Format: ADME, organism-based. Further details: time < 1 hr, dose 5 mg/kg, route intravenous. The following applies: in vivo.
The nature of data set [13]: AUC (0 to t) in ICR mouse at 25 mg/kg, po via gavage after 1 hr by LC-MS/MS analysis. Format: ADME, organism-based. More on the design: time < 1 hr, dose 25 mg/kg, route oral. To be noted: in vivo.
Data set [14] in a line: Oral bioavailability in ICR mouse at 25 mg/kg via gavage by LC-MS/MS analysis. To be noted: in vivo. Format: ADME, organism-based.
A short description of data set [15]: Apparent permeability from basolateral to apical side in human Caco2 cells measured at 90 mins time interval by LC-MS/MS analysis. The following applies: Caco-2.
Data set [16] can be described thus: Apparent permeability from apical to basolateral side in human Caco2 cells measured at 90 mins time interval by LC-MS/MS analysis. To be noted: Caco-2. Background: Passage across Caco-2 layers is used to estimate intestinal permeability.
Data set [17] in a line: Efflux ratio of apparent permeability in human Caco2 cells measured at 90 mins time interval by LC-MS/MS analysis. To be noted: Caco-2.
For data set [18], the system named is Mus musculus. As to the kind of experiment: In vivo inhibition of 20S proteasome chymotrypsin-like activity in Balb/c mouse blood at 100 mg/kg, po measured at 2 to 24 hrs post dose using LLVY-AMC as substrate by fluorescence assay. Format: functional, organism-based. In outline:
as §1

The nature of data set [19]: Metabolic stability in mouse liver microsomes assessed as parent compound remaining at 100 uM after 5 mins by LC-MS/MS analysis. Format: ADME, Microsome. The following applies: read-out: Stability.

For orientation: IC50 means the concentration needed to halve the response being measured. Usually Cmax stands for the maximum level reached in the sampled fluid or tissue. For orientation: AUC(0-t) means the area under the concentration-time curve up to a stated or last time point. High values mean high exposure, low ones low exposure. What is called Tmax is the time from dosing to the highest level. With `COC[C@@H]1NC(=O)c2nccn2CCCCCCOC[C@@H](C(=O)N[C@@H](Cc2ccccc2)C(=O)[C@@]2(C)CO2)NC1=O`, the IC50 in data set [1] was 14 nM; in the data set on RPMI-8226, 3 nM; in the data set on MM1.S it was 1 nM; with MV4-11 it was 3 nM. Besides, the inhibition entry with Mus musculus [2] is “Active”. In [3], this compound displayed a Cmax of 92 ng/mL. Besides, the remaining at 0.5 h, 100 µM in [4] was found to be 92%. This compound registered an AUC(0-t) at 1 h in [5] of 58 ng·h/mL. The Tmax in [6] was 13.2 min.

The term half-life denotes the time needed for the level to fall by half in the phase considered. In general, clearance refers to the rate of elimination divided by the concentration. A word on the bioavailability: it is the share of a dose that reaches the circulation, judged against a reference dose that is usually intravenous. Low readings indicate poor availability, high ones good availability. With `COC[C@@H]1NC(=O)c2ccnn2CCCCCCOC[C@@H](C(=O)N[C@@H](Cc2ccccc2)C(=O)[C@@]2(C)CO2)NC1=O`, the Cmax in [7] stood at 325 ng/mL. In addition, the IC50 is 16 nM in data set [1], 2 nM in the data set on RPMI-8226, 3 nM in the data set on MM1.S and 2 nM in the data set on MV4-11. The Vd in data set [8] turned out to be 0.48 L/kg. Also, the inhibition result in the data set with Mus musculus [2] is “Active”. Besides, the Tmax in data set [9] was 4.8 min. The compound further registered a half-life in [10] of 6 min. This compound also displayed a clearance in data set [11] of 107 mL/min/kg. Further, the results for the AUC(0-t) at 1 h in data set [12] and in data set [13] were 784 ng·h/mL and 141 ng·h/mL, respectively. For the same compound, the remaining at 0.5 h, 100 µM in [4] amounted to 75%. This compound displayed a bioavailability in data set [14] of 3.72%.

The term Papp B→A denotes how fast a substance crosses the layer from the basolateral side. The Papp A→B is how fast a substance crosses the layer from the apical side. As usually defined, the efflux ratio is the permeability from basolateral to apical divided by that in the opposite direction, in the common usage. With `COCCc1ccc(OCC(O)CNC(C)C)cc1` (centres undefined) [METOPROLOL], the Papp B→A at 1.5 h in data set [15] stood at 25.9 ×10⁻⁶ cm/s. In [16], the Papp A→B at 1.5 h stood at 35.2 ×10⁻⁶ cm/s. In data set [17], the efflux ratio at 1.5 h worked out at 0.74.

As to `CC[C@H]1OC(=O)[C@H](C)[C@@H](O[C@H]2C[C@@](C)(OC)[C@@H](O)[C@H](C)O2)[C@H](C)[C@@H](O[C@@H]2O[C@H](C)C[C@H](N(C)C)[C@H]2O)[C@](C)(O)C[C@@H](C)C(=O)[C@H](C)[C@@H](O)[C@]1(C)O` [ERYTHROMYCIN], the Papp B→A at 1.5 h in data set [15] is 15.1 ×10⁻⁶ cm/s. Moreover, the Papp A→B at 1.5 h in data set [16] was under 0.19 ×10⁻⁶ cm/s. Besides, in data set [17], the efflux ratio at 1.5 h is over 79.5.

The compound `COC[C@@H]1NC(=O)c2ccccc2OCCCCCCOC[C@@H](C(=O)N[C@@H](Cc2ccccc2)C(=O)[C@@]2(C)CO2)NC1=O` had a Cmax in data set [7] of 519 ng/mL. The IC50 was 54 nM in [1], over 100 nM with RPMI-8226, 58 nM in the data set on MM1.S and 36 nM in the data set on MV4-11. In addition, the Vd in data set [8] was determined as 0.62 L/kg. For the same compound, the inhibition entry with Mus musculus [2] is “inactive”. In data set [9], the Tmax is 4.8 min. In data set [10], this compound yielded a half-life of 9.6 min. This compound also showed a clearance in data set [11] of 67.2 mL/min/kg. Further, the AUC(0-t) at 1 h is 1240 ng·h/mL in [12] and 133 ng·h/mL in data set [13]. Moreover, the inhibition result in the data set with Mus musculus [18] was “Active”. Further, the remaining at 5 min, 100 µM in [19] is under 5%. Also, the bioavailability in data set [14] was found to be 2.15%.

The values are drawn from ChEMBL document CHEMBL4371012, “Development of Macrocyclic Peptides Containing Epoxyketone with Oral Availability as Proteasome Inhibitors” (J Med Chem, 2018).
